Bioassay records from PubChem.
TNAP act hi DEA: increases human TNAP activity under high phosphate acceptor concentration. P05186. purified TNAP, CDP-star luminescence, 1 M DEA, 30 min; active compounds read high; 0 = EDTA background, 1 = DMSO-only activity. activation factor at 20 µM. 200,000 tested, under 10 active. AID 1136;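 active = activation factor at least 2 at 20 µM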
Target sequence (P05186 whole entry, looked up): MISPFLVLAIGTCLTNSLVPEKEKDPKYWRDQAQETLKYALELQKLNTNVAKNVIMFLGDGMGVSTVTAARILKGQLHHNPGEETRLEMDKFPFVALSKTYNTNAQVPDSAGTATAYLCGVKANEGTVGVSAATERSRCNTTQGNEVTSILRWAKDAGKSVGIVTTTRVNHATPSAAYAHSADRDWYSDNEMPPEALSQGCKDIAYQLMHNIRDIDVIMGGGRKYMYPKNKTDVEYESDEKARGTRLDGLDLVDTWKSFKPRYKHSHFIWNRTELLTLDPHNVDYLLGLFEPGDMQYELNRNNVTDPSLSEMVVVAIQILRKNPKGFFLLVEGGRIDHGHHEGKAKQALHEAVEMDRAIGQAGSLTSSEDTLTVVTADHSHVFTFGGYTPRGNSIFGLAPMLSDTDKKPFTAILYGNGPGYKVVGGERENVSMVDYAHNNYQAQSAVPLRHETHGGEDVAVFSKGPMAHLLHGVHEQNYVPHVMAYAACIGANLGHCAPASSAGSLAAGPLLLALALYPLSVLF
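Dosing: 20 µM single point. System: human TNAP. Amount: TNAP 1/800 final. Incubation: 30 min, room temperature. Read-out: TNAP activation factor scaled between EDTA and DMSO control wells. Signal: luminescence from CDP-star hydrolysis. Medium: 1 M DEA, pH 9.8, Mg2+, Zn2+. Control set: EDTA negative control, DMSO positive control.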
NCF1 inh: p47phox (human) inhibition; AID 1274; P14598; 0.53% of 220,000 active; p47phox/p22phox peptide binding, fluorescence polarization, 2 h; inhibition, % at 24.7 µM;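 active = inhibition above about 30%, limit read from the data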
TNAP inh no acc: inhibitors of human TNAP without phosphate acceptor. purified TNAP, CDP-star luminescence, 30 min. 0.26% of 200,000 active. AID 1012. P05186. inhibition, % at 20 µM;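 active = tissue-nonspecific alkaline phosphatase inhibition above about 50% at 20 µM in the single-dose screen, limit read from the data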
Ins promoter up: MIN6 insulin promoter up-regulation | MIN6 insulin promoter-GFP reporter, high-content imaging; active compounds read high | z-score at 5 µM | 0.3% of 190,000 active;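 active = z-score above 3 at 5 µM with at least 500 cells counted in the well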
TNAP inh hi DEA: blocks human TNAP under high phosphate acceptor concentration. P05186. purified TNAP, CDP-star luminescence, 1 M DEA. inhibition, % at 20 µM. 0.03% of 200,000 active. AID 1135;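 active = over 50% inhibition of tissue-nonspecific alkaline phosphatase at 20 µM in the single-dose screen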
Autophagy mod: modulators of autophagy; MEF GFP-LC3 puncta imaging; test concentration mostly 10 µM; calls only at 10 µM (by protocol); 0.98% of 190,000 active; AID 463193;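 active = percentage of spot-positive cells more than 3 SD above its plate mean, without a fluorescence outlier flag or 80% toxicity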
Hits are given with their value; i = inactive; nt = not tested or not shown; + = active, no number. An excerpt weighted towards active compounds, which were near 1.8% of everything screened.

SMILES	TNAP act hi DEA	NCF1 inh	TNAP inh no acc	Ins promoter up	TNAP inh hi DEA	Autophagy mod
CCOC(=O)c1nn(-c2ccc(F)cc2)c2c1CC/C2=C/c1ccccc1	i	i	i	i	i	i
CC(C)c1nc(SCC(=O)Nc2cccc(S(N)(=O)=O)c2)n[nH]1	i	i	57	nt	i	i
CCOC(=O)c1c(N/N=C/c2cccnc2)n[nH]c1C	nt	i	nt	i	nt	nt
CCOC(=O)C1C(=O)NC(c2ccccc2)=NC1c1ccc(Br)cc1 (stereo unspecified)	i	i	i	i	i	i
Cc1ccc2nc(Cl)c(/C=N/NC(=O)[C@H]3C[C@@H]3c3ccccc3)cc2c1	i	30.5	i	i	i	i
Cc1ccc(C(=O)Nc2cccc([N+](=O)[O-])c2)cc1S(=O)(=O)Nc1ccc(C(=O)O)cc1	i	60	i	i	i	i
O=[N+]([O-])C1=CC=C2C(=NC3(CCCCC3)N2O)C1=NC1CCCCC1	i	48.4	i	i	i	i
Cc1onc(-c2ccccc2)c1CNS(=O)(=O)c1cccc(Br)c1	nt	i	nt	nt	nt	nt
N=c1n(CCN2CCCC2)c2ccccc2n1CC(O)c1ccc(Cl)c(Cl)c1 (stereo unspecified)	i	i	i	i	i	+
COc1ccc(CNC(=O)c2ccc(CS(=O)(=O)Cc3ccccc3F)o2)cc1	i	i	i	i	i	i
COc1ccc(Cl)cc1C(=O)NNC1CC(=O)N(Cc2ccc(Cl)cc2)C1=O (stereo unspecified)	i	i	i	i	i	i
COc1ccc(C(=O)n2ccc(C)n2)cc1Br	i	i	i	i	i	i
CC(C)Oc1ccc(C(=O)Nc2ccc(N3CCCC3)cc2)cc1	i	34	i	i	i	i
Cc1cccc(-n2ncc(C#N)c2N)c1	i	172	i	i	i	i
Cc1onc(-c2c(F)cccc2Cl)c1C(=O)NC(=S)NC1CCS(=O)(=O)C1 (stereo unspecified)	i	i	i	i	i	i
CCOc1ccc(-n2nc3c(=O)[nH]nc(C)c3c2C)cc1	i	57	i	i	i	i
O=C(Nc1ccc(N2CCOCC2)cc1)c1ccc(S(=O)(=O)N2CCCCC2)cc1	i	37	i	i	i	i
CN(C)CC(C)(C)CNS(=O)(=O)c1ccc(OC(F)(F)F)cc1	i	i	i	i	i	i
Cn1cc(Br)c(C(=O)Nc2sc3c(c2C#N)CCC3)n1	nt	i	nt	i	nt	nt
CCOc1ccccc1N=c1oc2cc(O)ccc2cc1C(=O)NCC1CCCO1 (stereo unspecified)	i	i	i	i	i	i
COc1ccc(O)c(C2=Nc3ccccc3N=C(c3ccco3)C2)c1	i	i	i	i	i	i
N/C(COc1ncn(-c2ccccc2)n1)=N\S(=O)(=O)c1ccc(Cl)cc1Cl	i	i	63	i	i	i
O=C(Nc1cccc([N+](=O)[O-])c1)c1cccc(C(=O)Nc2cccc([N+](=O)[O-])c2)c1	nt	41	nt	i	nt	nt
O=C1OC(c2cccs2)=N/C1=C\c1ccc(-c2ccccc2Cl)o1	i	81	i	i	i	i
CCc1ccc(N2C(=O)/C(=C/c3cccs3)N(CC(=O)OC)C2=S)cc1	i	i	i	nt	i	+
SMILES	TNAP act hi DEA	NCF1 inh	TNAP inh no acc	Ins promoter up	TNAP inh hi DEA	Autophagy mod
CN(C)c1ccnc2c[cH-]cc12.[Fe].c1ccc(-[c-]2[c-](-c3ccccc3)[c-](-c3ccccc3)[c-](-c3ccccc3)[c-]2-c2ccccc2)cc1 (stereo unspecified)	nt	90	nt	i	nt	nt
O=C(NC(=S)Nc1cccc(NC(=O)c2ccccc2)c1)c1cccc([N+](=O)[O-])c1	i	i	i	i	i	i
CCOc1ccc(-n2nc3c(=S)[nH]nc(C)c3c2C)cc1	i	i	i	i	i	i
CCc1ccccc1NC(=O)CSc1nc(-c2ccccc2)nn1C(=O)c1cccc([N+](=O)[O-])c1	i	i	i	i	i	i
O=c1c2oc3ccccc3c2ncn1Cc1ccc(F)cc1	i	i	i	i	i	i
O=[N+]([O-])C1=CC=C2C(=NC3(CCCCC3)N2O)C1=NCCc1ccccc1	i	129.5	i	i	i	i
O=C(CSc1n[nH]c(=O)n1C1CC1)NCc1ccccc1Cl	i	i	i	i	i	i
Cc1ccc2[nH]c(O)c(N=NC(N)=S)c2c1	nt	i	nt	i	nt	nt
COc1ccc(Nc2ncnc3ccccc23)c(OC)c1	i	i	i	nt	i	i
CCOCC(=O)Nc1ccc(OCc2ccccc2)cc1	i	i	i	i	i	+
CN(CCCNC(=O)C1CCCN(S(=O)(=O)c2cnc[nH]2)C1)c1ccccc1 (stereo unspecified)	i	i	i	i	i	i
Cc1ccc([N+](=O)[O-])cc1S(=O)(=O)Nc1ccc(C(=O)N(C)C)cc1	i	i	i	i	i	+
Cc1ccc(-c2cc(NC(=O)CCl)n(-c3ccccc3)n2)cc1	i	i	i	nt	i	+
CCCCCCOc1ccc(/C=c2\s/c(=C(/C#N)C(=O)NCc3ccco3)n(-c3ccccc3)c2=O)cc1	i	i	i	i	i	+
O=C(Nc1nc2ccccc2s1)c1cc2c(s1)-c1ccccc1OC2	i	i	i	i	i	+
Cc1[nH]c2ccccc2c1C(=O)NS(=O)(=O)Nc1ccc(Cl)cc1	i	i	i	i	i	i
O=C(c1ccccc1)c1ccc(OCCCCN2CCCCC2)cc1	i	i	i	i	i	i
Cc1cc(C)c(-c2cc(NC(=O)COC(=O)c3ccc(CO)cc3)n(-c3ccccc3)n2)cc1C	i	+	i	i	i	i
CCn1c(SCC(=O)c2ccc3c(c2)Cc2ccccc2-3)nnc1-c1ccc(N)cc1	i	i	i	i	i	i
COc1ccc(-c2nc(-c3ccc(NC(=O)c4ccc(Br)o4)cc3)no2)cc1OC	i	i	i	i	i	i
COc1ccccc1S(=O)(=O)CC(O)COc1ccc(F)cc1Cl (stereo unspecified)	i	i	i	i	i	i
CCOc1ccccc1C(=O)Nc1cc(OC)ccc1OC	i	i	i	i	i	+
O=C(NCc1ccccc1)C1(c2cccc(F)c2)CCCC1	i	i	i	i	i	i
COc1nc(NCCN2CCOCC2)nc(Nc2ccccc2)n1	i	i	i	i	i	i
CCOC(=O)N1CCN(S(=O)(=O)c2ccc(C(=O)Nc3nc4c(s3)CC(C)CC4)cc2)CC1 (stereo unspecified)	i	i	i	i	i	+
CC(/C=N/NC(=O)c1n[nH]c2c1CCC2)=C\c1ccccc1	i	i	i	i	i	+
